Here are results for 4 compounds from ChEMBL document CHEMBL4130356, “Design, synthesis and 2D QSAR study of novel pyridine and quinolone hydrazone derivatives as potential antimicrobial and antitubercular agents” (Eur J Med Chem, 2017).

Data set [1] has as its system Mycobacterium tuberculosis. Nature of the data set: Antimycobacterial activity against Mycobacterium tuberculosis RCMB 010126 clinical isolate after 7 days by MABA. In kind it is functional. Conditions: for MIC: Mycobacterium tuberculosis, RCMB 010126, 168 h. An outline of the steps: (§1)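 Inoculum from fresh LJ culture resuspended in 7H9-S broth with casitone, glycerol and OADC, adjusted to McFarland No. 1 and diluted 1:20. Serial two-fold compound dilutions in 7H9-S; isoniazid reference. Incubated 7 days at 37°C in air, then Alamar blue added and incubated overnight. Percent inhibition = 1 − (test well/growth-control mean) × 100; MIC = lowest concentration preventing blue-to-pink change.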

Data set [2] in a line: Selectivity index, ratio of IC50 for human WI38 cells to MIC for Mycobacterium tuberculosis RCMB 010126 clinical isolate. It counts as toxicity. Conditions: read-out: Selectivity Index. The essentials: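 WI-38 human lung fibroblasts grown in DMEM with 10% FBS at 37°C and 5% CO2, seeded at 1×10^4 cells/well, and exposed to serial two-fold dilutions in triplicate. Viability read by crystal violet stain at 490 nm. IC50 taken from dose-response plots. Ratio uses this IC50 against the MABA MIC for M. tuberculosis.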

The subject of data set [3] is Streptococcus pneumoniae. Nature of the data set: Antimicrobial activity against Streptococcus pneumoniae RCMB 010010 assessed as diameter of zone inhibition at 100 ug/ml after 24 hrs by agar well diffusion assay. It counts as functional. Conditions: RCMB 010010, 24 h, read-out: DIZ. The essentials:
(§2)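 Agar well diffusion on nutrient agar plates seeded with the bacterium, using 1 cm wells. Plates were held at 4°C for 1 h for diffusion, then incubated at 37°C. Inhibition zone diameters were measured at 24 h. Ciprofloxacin was the positive control. Run in triplicate, with the mean zone reported.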
On the technique in general: A growth-free zone around the sample is the usual read-out of agar diffusion tests.

The test system of data set [4] is Escherichia coli. The data set is described as follows: Antimicrobial activity against Escherichia coli RCMB 010052 after 24 hrs by serial dilution method. It counts as functional. Conditions: RCMB 010052, 24 h. An outline of the steps: (§3)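 Serial twofold dilution in microtiter plates starting from a 100 mmol stock in DMSO; final concentrations 125 down to 0.12 […]. Incubated at 37°C and read on a microplate reader after 24 h. Ciprofloxacin was the reference. Run in triplicate, with the average taken. MIC was the lowest concentration inhibiting growth.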

Data set [5] relates to Staphylococcus aureus. Nature of the data set: Antimicrobial activity against Staphylococcus aureus RCMB 010028 assessed as diameter of zone inhibition at 100 ug/ml after 24 hrs by agar well diffusion assay. In kind it is functional. Conditions: RCMB 010028, 24 h, read-out: DIZ. An outline of the steps:
as §2

The test system of data set [6] is Candida albicans. Nature of the data set: Antimicrobial activity against Candida albicans RCMB 05036 after 48 hrs by serial dilution method. In kind it is functional. Conditions: RCMB 05036, 48 h. The essentials:
(§4)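 Serial twofold dilution in microtiter plates starting from a 100 mmol stock in DMSO; final concentrations 125 down to 0.12 […]. Incubated at 28°C and read on a microplate reader after 48 h. Amphotericin B was the reference. Run in triplicate, with the average taken. MIC was the lowest concentration inhibiting growth.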

For data set [7], the system named is Streptococcus pneumoniae. The data set is described as follows: Antimicrobial activity against Streptococcus pneumoniae RCMB 010010 after 24 hrs by serial dilution method. In kind it is functional. Conditions: RCMB 010010, 24 h. The essentials: as §3
For data set [8], the system named is Candida albicans. The data set is described as follows: Antimicrobial activity against Candida albicans RCMB 05036 assessed as diameter of zone inhibition at 100 ug/ml after 48 hrs by agar well diffusion assay. In kind it is functional. Conditions: RCMB 05036, 48 h, read-out: DIZ. An outline of the steps: (§5)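 Agar well diffusion on malt agar plates seeded with the fungus, using 1 cm wells. Plates were held at 4°C for 1 h for diffusion, then incubated at 28°C. Inhibition zone diameters were measured at 48 h. Amphotericin B was the positive control. Run in triplicate, with the mean zone reported.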

The test system of data set [9] is Escherichia coli. The data set is described as follows: Potency index, ratio of ciprofloxacin MIC to test compound MIC for Escherichia coli RCMB 010052. In kind it is functional.
Data set [10] relates to Pseudomonas aeruginosa. Conditions: RCMB 010043, 100 ug/ml.
Data set [11] has as its system Aspergillus fumigatus. The data set is described as follows: Antimicrobial activity against Aspergillus fumigatus RCMB 02568 assessed as diameter of zone inhibition at 100 ug/ml after 48 hrs by agar well diffusion assay. In kind it is functional. Conditions: RCMB 02568, 48 h, read-out: DIZ. An outline of the steps: as §5
The next data set concerns WI-38. The data set is described as follows: Cytotoxicity against human WI38 cells assessed as reduction in cell viability after 24 hrs by crystal violet staining-based colorimetric method. Conditions: WI-38, 24 h. An outline of the steps:
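WI-38 cells were grown in DMEM with 10% FBS at 37°C and 5% CO2, then seeded at 1×10^4 cells/well. Serial twofold dilutions were added, three wells per concentration. Viability was read by crystal violet stain, solubilised in 30% acetic acid, at 490 nm. Run in triplicate. IC50 was estimated from dose-response plots.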

In data set [12] the test system is Mycobacterium tuberculosis. Nature of the data set: Antimycobacterial activity against Mycobacterium tuberculosis RCMB 010126 clinical isolate assessed as inhibition zone after 7 days by MABA. In kind it is functional. The essentials: as §1
Background: Alamar Blue is a resazurin reagent that responds to reducing activity.

In data set [13] the test system is Pseudomonas aeruginosa. Conditions: RCMB 010043.
In data set [14] the test system is Aspergillus fumigatus. The data set is described as follows: Antimicrobial activity against Aspergillus fumigatus RCMB 02568 after 48 hrs by serial dilution method. In kind it is functional. Conditions: RCMB 02568, 48 h. The essentials: as §4
The test system of data set [15] is Staphylococcus aureus. The data set is described as follows: Antimicrobial activity against Staphylococcus aureus RCMB 010028 after 24 hrs by serial dilution method. Conditions: RCMB 010028, 24 h. It counts as functional. An outline of the steps: as §3
The subject of data set [16] is Streptococcus pneumoniae. The data set is described as follows: Potency index, ratio of ampicillin MIC to test compound MIC for Streptococcus pneumoniae RCMB 010010. It counts as functional.
The subject of data set [17] is Escherichia coli. Nature of the data set: Antimicrobial activity against Escherichia coli RCMB 010052 assessed as diameter of zone inhibition at 100 ug/ml after 24 hrs by agar well diffusion assay. In kind it is functional. Conditions: RCMB 010052, 24 h, read-out: DIZ. The essentials: as §2
In data set [18] the test system is Pseudomonas aeruginosa. The data set is described as follows: microbe, parasite or virus in culture. Conditions: RCMB 010043, 24 h, read-out: DIZ.
Data set [19] deals with Pseudomonas aeruginosa. The data set is described as follows: microbe, parasite or virus in culture. Conditions: RCMB 010043, 24 h.

Converted amounts (≈) assume the structure as drawn. The source made the active and inactive calls. No cut-off for these calls is given here.

A word on the IC50: it is the point on the concentration scale where inhibition reaches its midpoint. As to `COc1cc(/C=N/NC(=O)c2ccc(-c3cccc(Cl)c3)nc2C)cc(OC)c1OC`, the MIC is 0.78 µg/mL (≈ 1.77 µM) in [1]; 0.49 µg/mL (≈ 1.11 µM) against Escherichia coli [4]; 0.49 µg/mL (≈ 1.11 µM) against Candida albicans [6]; 0.49 µg/mL (≈ 1.11 µM) against Streptococcus pneumoniae [7]; 0.98 µg/mL (≈ 2.23 µM) with Aspergillus fumigatus [14]; 1.95 µg/mL (≈ 4.43 µM) in the data set on Staphylococcus aureus [15]. The selectivity ratio in [2] was 635. In addition, the zone of inhibition at 100 µg/mL in the data set on Streptococcus pneumoniae [3] was determined as 23.1 mm; in the data set on Staphylococcus aureus [5] it was 21.3 mm; with Candida albicans [8], 21.4 mm; with Aspergillus fumigatus [11], 23.3 mm; with Escherichia coli [17], 25.3 mm. Besides, the Ratio in the data set with Escherichia coli [9] and in the data set on Streptococcus pneumoniae [16] was 2 in each case. Also, in the data set on Pseudomonas aeruginosa [10], the DIZ entry was “inactive”. For the same compound, the IC50 with WI-38 came out at 495 µg/mL (≈ 1130 µM). In data set [12], the “inhibition zone (IZ)” value was 70.48 mm. Also, the MIC result in the data set on Pseudomonas aeruginosa [13] was “inactive”.
`O=C(O)c1cn(C2CC2)c2cc(N3CCNCC3)c(F)cc2c1=O` [CIPROFLOXACIN]: the results for the zone of inhibition at 100 µg/mL with Pseudomonas aeruginosa [18] and in the data set on Escherichia coli [17] were 20.6 mm and 23.4 mm, respectively. For the same compound, the MIC is 0.98 µg/mL (≈ 2.96 µM) with Escherichia coli [4] and 1.95 µg/mL (≈ 5.89 µM) in the data set with Pseudomonas aeruginosa [19].
For `COc1cccc(/C=N/NC(=O)c2ccc(-c3ccc(Cl)cc3)nc2C)c1O`, the MIC in [1] was found to be 0.39 µg/mL (≈ 0.985 µM); against Escherichia coli [4], 1.95 µg/mL (≈ 4.93 µM); in the data set on Candida albicans [6] it was 3.9 µg/mL (≈ 9.85 µM); in the data set on Streptococcus pneumoniae [7] it was 0.98 µg/mL (≈ 2.48 µM); against Aspergillus fumigatus [14] it was 1.95 µg/mL (≈ 4.93 µM); in the data set with Staphylococcus aureus [15], 1.95 µg/mL (≈ 4.93 µM). The selectivity ratio in [2] was determined as 1280. The zone of inhibition at 100 µg/mL in the data set with Streptococcus pneumoniae [3] was determined as 22.3 mm; in the data set on Staphylococcus aureus [5] it was 20.5 mm; in the data set on Candida albicans [8], 20.3 mm; in the data set on Aspergillus fumigatus [11], 21.3 mm; with Escherichia coli [17] it was 21.5 mm. The DIZ entry in the data set on Pseudomonas aeruginosa [10] was “inactive”. Further, the IC50 with WI-38 is 500 µg/mL (≈ 1260 µM). The “inhibition zone (IZ)” value in data set [12] is reported as 80.63 mm. For the same compound, the MIC entry in the data set on Pseudomonas aeruginosa [13] was “inactive”.
Turning to `COc1ccc(/C=N/NC(=O)c2ccc(-c3cccc(Cl)c3)nc2C)cc1OC`, the “-logMIC” value in [1] stood at 0.1079. Moreover, the MIC in [1] turned out to be 0.78 µg/mL (≈ 1.9 µM); with Escherichia coli [4] it was 1.95 µg/mL (≈ 4.76 µM); with Candida albicans [6] it was 15.6 µg/mL (≈ 38.1 µM); against Streptococcus pneumoniae [7], 3.9 µg/mL (≈ 9.52 µM); against Aspergillus fumigatus [14] it was 3.9 µg/mL (≈ 9.52 µM); with Staphylococcus aureus [15], 7.81 µg/mL (≈ 19.1 µM). The selectivity ratio in data set [2] was 215. The zone of inhibition at 100 µg/mL in the data set with Streptococcus pneumoniae [3] stood at 19.6 mm; in the data set with Staphylococcus aureus [5], 17.9 mm; in the data set on Candida albicans [8], 17.2 mm; in the data set with Aspergillus fumigatus [11], 19.3 mm; in the data set with Escherichia coli [17] it was 21.6 mm. In the data set on Pseudomonas aeruginosa [10], the DIZ result is “inactive”. The IC50 in the data set on WI-38 came to 168 µg/mL (≈ 410 µM). Besides, the “inhibition zone (IZ)” value in data set [12] is given as 73.58 mm. Further, the MIC result in the data set on Pseudomonas aeruginosa [13] was “inactive”.
